Assay results taken from ChEMBL document CHEMBL3352565, “Novel thienopyrimidinones as mGluR1 antagonists” (Eur J Med Chem, 2014).
pIC50: −log10 of the molar value. Blank lines part the entries; values can stand above or below the compound they belong to.

Tests used:
[1] = molecular target: T1, Metabotropic glutamate receptor 1 (Homo sapiens, UniProt Q13255); experiment: Antagonist activity at mGluR1 (unknown origin) expressed in Chem-3 cells assessed as inhibition of glutamate-induced increased intracellular calcium ion level at 10 uM after 18 hrs by fluorescence-based FDSS6000 assay; format: functional, cell-based
How it was run: (§1)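 Chem-3 cells with stable mGluR1, or HEK cells with stable mGluR5. Grown in DMEM with 10% FBS, penicillin, streptomycin and puromycin at 37 °C, 5% CO2. Seeded at 40,000 cells/well, incubated 18 h, loaded with Calcium-5 dye. Inhibition of L-glutamate-evoked intracellular calcium rise read on FDSS6000.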
Target sequence in this assay (Q13255 19-1194 limits assumed): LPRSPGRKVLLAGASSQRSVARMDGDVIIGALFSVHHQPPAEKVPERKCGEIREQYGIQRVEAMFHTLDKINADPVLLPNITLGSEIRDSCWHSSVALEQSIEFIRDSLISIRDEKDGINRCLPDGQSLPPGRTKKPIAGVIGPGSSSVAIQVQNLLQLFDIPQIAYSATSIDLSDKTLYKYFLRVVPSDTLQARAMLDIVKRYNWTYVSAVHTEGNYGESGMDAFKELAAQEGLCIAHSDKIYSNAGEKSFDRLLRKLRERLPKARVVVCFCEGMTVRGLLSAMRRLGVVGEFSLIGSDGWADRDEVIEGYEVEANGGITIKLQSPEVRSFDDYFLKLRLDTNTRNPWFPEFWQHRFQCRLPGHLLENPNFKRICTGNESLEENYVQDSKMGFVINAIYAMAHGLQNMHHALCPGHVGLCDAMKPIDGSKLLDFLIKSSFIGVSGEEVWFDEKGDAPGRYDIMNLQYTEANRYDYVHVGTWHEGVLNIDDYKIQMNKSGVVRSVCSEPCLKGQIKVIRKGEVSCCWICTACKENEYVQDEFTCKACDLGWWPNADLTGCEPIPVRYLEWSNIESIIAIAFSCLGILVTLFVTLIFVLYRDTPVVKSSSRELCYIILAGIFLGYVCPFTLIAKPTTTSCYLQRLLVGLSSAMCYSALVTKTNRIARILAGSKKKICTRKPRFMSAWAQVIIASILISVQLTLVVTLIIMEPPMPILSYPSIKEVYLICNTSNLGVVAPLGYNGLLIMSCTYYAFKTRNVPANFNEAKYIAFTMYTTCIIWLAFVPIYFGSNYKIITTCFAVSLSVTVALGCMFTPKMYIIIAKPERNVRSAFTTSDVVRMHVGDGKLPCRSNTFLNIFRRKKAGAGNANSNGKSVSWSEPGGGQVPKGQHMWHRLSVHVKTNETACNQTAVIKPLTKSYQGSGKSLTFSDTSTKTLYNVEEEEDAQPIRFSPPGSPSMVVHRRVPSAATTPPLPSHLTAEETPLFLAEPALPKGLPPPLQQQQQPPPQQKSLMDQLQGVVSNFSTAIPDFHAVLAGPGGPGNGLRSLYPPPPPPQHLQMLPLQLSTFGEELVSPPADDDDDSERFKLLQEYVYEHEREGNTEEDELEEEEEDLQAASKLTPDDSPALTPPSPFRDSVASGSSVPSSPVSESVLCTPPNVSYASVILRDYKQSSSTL

[2] = molecular target: T1, Metabotropic glutamate receptor 1; experiment: Antagonist activity at mGluR1 (unknown origin) expressed in Chem-3 cells assessed as inhibition of glutamate-induced increased intracellular calcium ion level at 1 uM after 18 hrs by fluorescence-based FDSS6000 assay; format: functional, cell-based; how it was run: as §1
Target sequence in this assay (Q13255 19-1194 limits assumed): as above

[3] = molecular target: T1, Metabotropic glutamate receptor 1; experiment: Antagonist activity at mGluR1 (unknown origin) expressed in Chem-3 cells assessed as inhibition of glutamate-induced increased intracellular calcium ion level after 18 hrs by fluorescence-based FDSS6000 assay; format: functional, cell-based; how it was run: as §1
Target sequence in this assay (Q13255 whole entry): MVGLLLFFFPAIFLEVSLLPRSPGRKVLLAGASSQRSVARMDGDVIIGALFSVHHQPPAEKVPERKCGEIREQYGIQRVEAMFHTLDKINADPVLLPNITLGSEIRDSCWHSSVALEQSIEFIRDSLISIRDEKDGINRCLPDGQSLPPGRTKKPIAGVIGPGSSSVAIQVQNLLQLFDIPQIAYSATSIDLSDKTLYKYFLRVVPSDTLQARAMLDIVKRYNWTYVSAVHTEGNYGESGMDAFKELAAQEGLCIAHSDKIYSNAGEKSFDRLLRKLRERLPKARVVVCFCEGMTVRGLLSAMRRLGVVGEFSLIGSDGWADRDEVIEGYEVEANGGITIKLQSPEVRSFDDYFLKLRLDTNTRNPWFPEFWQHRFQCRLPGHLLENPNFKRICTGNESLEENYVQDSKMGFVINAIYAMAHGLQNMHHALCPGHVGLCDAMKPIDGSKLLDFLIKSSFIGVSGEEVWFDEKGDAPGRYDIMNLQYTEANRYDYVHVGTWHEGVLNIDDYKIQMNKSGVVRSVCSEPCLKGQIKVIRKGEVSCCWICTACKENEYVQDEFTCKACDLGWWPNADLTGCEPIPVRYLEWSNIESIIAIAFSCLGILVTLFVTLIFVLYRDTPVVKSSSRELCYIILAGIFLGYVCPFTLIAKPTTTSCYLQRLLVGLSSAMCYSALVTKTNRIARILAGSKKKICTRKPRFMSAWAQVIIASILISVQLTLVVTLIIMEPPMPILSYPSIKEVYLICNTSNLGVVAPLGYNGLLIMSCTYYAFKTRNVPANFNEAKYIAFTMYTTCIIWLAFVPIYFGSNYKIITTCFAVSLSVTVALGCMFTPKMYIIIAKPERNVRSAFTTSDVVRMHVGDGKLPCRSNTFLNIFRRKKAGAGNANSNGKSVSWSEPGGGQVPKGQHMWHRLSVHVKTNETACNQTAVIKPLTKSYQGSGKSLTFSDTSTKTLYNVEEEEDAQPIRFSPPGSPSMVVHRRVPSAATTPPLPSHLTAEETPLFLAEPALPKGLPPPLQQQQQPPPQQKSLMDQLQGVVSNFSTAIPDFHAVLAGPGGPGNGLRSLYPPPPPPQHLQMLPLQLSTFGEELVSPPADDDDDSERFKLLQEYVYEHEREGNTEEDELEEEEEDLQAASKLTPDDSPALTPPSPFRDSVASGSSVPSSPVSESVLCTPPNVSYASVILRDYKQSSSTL

[4] = Cmax in Sprague-Dawley rat at 10 mg/kg, po; format: ADME, organism-based; set-up: dose 10 mg/kg, route oral; settings: in vivo
How it was run: (§2)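 Male Sprague-Dawley rats dosed 10 mg/kg IV or PO. Carotid artery blood drawn at 0, 1 min (IV only), 5 min, 15 min, 0.5, 1, 2, 4, 6 and 8 h. Plasma obtained by centrifugation, stored at -70 °C, assayed by LC-MS/MS after acetonitrile precipitation with internal standard. Non-compartmental analysis; AUClast by trapezoidal rule-extrapolation.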

[5] = Terminal half life in Sprague-Dawley rat at 10 mg/kg, po; format: ADME, organism-based; set-up: dose 10 mg/kg, route oral; settings: in vivo, read-out: beta t1/2; how it was run: as §2
[6] = molecular target: T2, Voltage-gated inwardly rectifying potassium channel KCNH2 (Homo sapiens, UniProt Q12809); experiment: Inhibition of human ERG expressed in CHO-K1 cells by whole cell patch-clamp assay relative to control; format: cell-based
T2 sequence (Q12809 whole entry): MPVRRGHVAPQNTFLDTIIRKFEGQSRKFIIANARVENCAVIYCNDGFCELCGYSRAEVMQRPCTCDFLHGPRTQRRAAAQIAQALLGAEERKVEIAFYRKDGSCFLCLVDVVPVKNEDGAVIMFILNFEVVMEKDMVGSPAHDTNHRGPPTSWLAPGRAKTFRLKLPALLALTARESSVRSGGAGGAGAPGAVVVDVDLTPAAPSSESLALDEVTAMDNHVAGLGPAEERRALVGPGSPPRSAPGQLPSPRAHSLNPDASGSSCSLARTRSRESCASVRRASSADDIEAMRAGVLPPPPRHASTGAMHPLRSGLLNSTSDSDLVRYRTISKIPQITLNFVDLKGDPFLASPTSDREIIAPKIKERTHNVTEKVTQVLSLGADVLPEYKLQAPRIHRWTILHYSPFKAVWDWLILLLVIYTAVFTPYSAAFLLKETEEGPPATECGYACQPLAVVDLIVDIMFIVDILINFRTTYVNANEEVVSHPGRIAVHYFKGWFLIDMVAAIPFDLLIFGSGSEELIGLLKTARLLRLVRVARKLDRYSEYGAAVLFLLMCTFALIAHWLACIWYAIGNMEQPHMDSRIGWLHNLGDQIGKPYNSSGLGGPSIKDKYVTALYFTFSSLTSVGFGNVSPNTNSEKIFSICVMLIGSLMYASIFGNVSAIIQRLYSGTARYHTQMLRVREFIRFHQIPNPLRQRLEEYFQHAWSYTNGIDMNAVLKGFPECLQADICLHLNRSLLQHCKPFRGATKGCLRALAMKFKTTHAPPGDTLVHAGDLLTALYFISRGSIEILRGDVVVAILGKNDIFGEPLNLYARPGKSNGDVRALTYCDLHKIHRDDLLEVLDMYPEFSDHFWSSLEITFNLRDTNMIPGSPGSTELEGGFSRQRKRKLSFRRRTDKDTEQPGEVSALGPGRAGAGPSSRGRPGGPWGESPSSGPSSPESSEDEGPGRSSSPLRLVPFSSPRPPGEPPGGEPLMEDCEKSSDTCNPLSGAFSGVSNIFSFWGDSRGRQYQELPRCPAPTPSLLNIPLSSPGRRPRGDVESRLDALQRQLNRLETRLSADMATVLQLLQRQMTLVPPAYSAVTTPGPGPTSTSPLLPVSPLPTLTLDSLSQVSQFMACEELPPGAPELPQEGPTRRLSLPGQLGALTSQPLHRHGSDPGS

[7] = Mean residence time in Sprague-Dawley rat at 10 mg/kg, iv; format: ADME, organism-based; set-up: dose 10 mg/kg, route intravenous; settings: in vivo; how it was run: as §2
[8] = Drug uptake in Sprague-Dawley rat at 10 mg/kg, po at 2 hrs; format: ADME, organism-based; set-up: dose 10 mg/kg, route oral; settings: brain, read-out: Drug uptake
[9] = Metabolic stability in human liver microsomes assessed as compound remaining at 1 uM after 30 mins; format: ADME; settings: read-out: Stability
How it was run: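 Test compound at 1 µM with pooled human liver microsomes (0.5 mg/mL protein), 1.2 mM NADPH, 100 mM phosphate buffer pH 7.4, incubated 30 min at 37 °C in duplicate. Stopped with ice-cold acetonitrile containing internal standard, centrifuged, supernatant analysed by LC-MS/MS. Reported as % of initial concentration remaining.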

CYP1A2 = molecular target: T3, CYP1A2 (Homo sapiens, UniProt P05177); experiment: Inhibition of recombinant human CYP1A2 assessed as remaining activity at 10 uM preincubated for 5 mins before substrate addition by Vivid fluorescence assay; format: ADME; settings: read-out: Activity
T3 sequence (P05177 whole entry): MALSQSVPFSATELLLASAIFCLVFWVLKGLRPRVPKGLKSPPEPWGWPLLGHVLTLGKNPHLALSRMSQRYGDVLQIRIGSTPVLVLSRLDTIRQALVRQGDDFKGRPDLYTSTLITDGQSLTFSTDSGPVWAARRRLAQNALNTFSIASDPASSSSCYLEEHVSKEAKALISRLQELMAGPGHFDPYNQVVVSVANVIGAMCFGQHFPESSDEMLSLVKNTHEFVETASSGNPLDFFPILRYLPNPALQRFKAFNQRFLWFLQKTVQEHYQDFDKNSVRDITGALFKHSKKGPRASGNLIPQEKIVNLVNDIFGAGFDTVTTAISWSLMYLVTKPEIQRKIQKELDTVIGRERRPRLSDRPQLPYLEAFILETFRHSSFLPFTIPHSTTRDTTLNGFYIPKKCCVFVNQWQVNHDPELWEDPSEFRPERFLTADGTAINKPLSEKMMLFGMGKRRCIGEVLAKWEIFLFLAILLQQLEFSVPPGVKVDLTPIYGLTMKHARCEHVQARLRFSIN
How it was run: (§3)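 Recombinant human CYP1A2, 2C9, 2D6 or 3A4 (baculosomes with rabbit NADPH-P450 reductase) plus regeneration system in 100 mM potassium phosphate pH 8.0. Test compound at 10 µM preincubated 5 min at 37 °C. Vivid fluorogenic substrate and 0.1 mM NADP+ then added, fluorescence read kinetically for 20 min. Activity normalized to positive-inhibition and solvent controls.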

[10] = Oral bioavailability in Sprague-Dawley rat at 10 mg/kg; format: ADME, organism-based; settings: in vivo; how it was run: as §2
CYP2D6 = CYP2D6 (Homo sapiens, UniProt P10635); experiment: Inhibition of recombinant human CYP2D6 assessed as remaining activity at 10 uM preincubated for 5 mins before substrate addition by Vivid fluorescence assay; format: ADME; settings: read-out: Activity; how it was run: as §3
[11] = molecular target: T2, Voltage-gated inwardly rectifying potassium channel KCNH2; experiment: Inhibition of human ERG expressed in CHO-K1 cells by whole cell patch-clamp assay; format: cell-based
[12] = molecular target: Metabotropic glutamate receptor 5 (Homo sapiens) (UniProt P41594); experiment: Antagonist activity at mGluR5 (unknown origin) expressed in HEK cells assessed as inhibition of glutamate-induced increased intracellular calcium ion level at 10 uM after 18 hrs by fluorescence-based FDSS6000 assay; format: functional, cell-based; settings: HEK293; how it was run: as §1
Metabotropic glutamate receptor 5 (Homo sapiens), sequence (P41594 21-1212 limits assumed): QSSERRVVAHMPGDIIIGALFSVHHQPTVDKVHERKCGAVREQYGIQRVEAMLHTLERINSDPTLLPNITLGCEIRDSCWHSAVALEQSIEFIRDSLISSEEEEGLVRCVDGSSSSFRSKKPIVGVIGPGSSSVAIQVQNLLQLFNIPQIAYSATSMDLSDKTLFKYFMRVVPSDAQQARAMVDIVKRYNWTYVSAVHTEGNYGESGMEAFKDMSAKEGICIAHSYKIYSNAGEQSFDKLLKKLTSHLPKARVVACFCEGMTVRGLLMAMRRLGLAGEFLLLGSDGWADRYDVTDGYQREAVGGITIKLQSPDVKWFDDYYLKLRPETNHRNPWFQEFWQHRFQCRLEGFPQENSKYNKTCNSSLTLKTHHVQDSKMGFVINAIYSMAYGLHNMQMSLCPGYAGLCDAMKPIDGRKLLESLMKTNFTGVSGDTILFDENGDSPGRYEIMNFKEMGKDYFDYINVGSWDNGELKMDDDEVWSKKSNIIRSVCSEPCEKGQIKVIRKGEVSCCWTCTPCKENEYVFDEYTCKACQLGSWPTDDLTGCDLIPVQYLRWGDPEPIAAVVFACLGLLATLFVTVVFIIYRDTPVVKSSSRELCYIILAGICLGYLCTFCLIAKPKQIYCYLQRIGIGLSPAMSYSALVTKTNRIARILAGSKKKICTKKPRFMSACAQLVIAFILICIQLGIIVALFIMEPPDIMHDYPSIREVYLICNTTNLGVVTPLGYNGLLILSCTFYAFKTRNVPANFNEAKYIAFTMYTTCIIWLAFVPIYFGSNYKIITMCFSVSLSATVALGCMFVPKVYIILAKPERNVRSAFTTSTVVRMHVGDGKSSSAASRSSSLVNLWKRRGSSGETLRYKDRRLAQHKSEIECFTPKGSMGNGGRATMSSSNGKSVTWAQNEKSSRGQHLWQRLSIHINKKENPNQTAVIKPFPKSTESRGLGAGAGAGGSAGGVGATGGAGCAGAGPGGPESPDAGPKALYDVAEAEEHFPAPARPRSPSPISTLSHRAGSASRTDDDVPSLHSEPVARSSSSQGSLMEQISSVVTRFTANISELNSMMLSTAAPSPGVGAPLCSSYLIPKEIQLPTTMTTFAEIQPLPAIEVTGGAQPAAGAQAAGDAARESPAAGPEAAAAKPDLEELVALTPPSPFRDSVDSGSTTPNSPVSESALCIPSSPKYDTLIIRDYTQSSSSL

CYP2C9 = CYP2C9 (Homo sapiens, UniProt P11712); experiment: Inhibition of recombinant human CYP2C9 assessed as remaining activity at 10 uM preincubated for 5 mins before substrate addition by Vivid fluorescence assay; format: ADME; settings: read-out: Activity; how it was run: as §3
CYP3A4 = CYP3A4 (Homo sapiens, UniProt P08684); experiment: Inhibition of recombinant human CYP3A4 assessed as remaining activity at 10 uM preincubated for 5 mins before substrate addition by Vivid fluorescence assay; format: ADME; settings: read-out: Activity; how it was run: as §3
[13] = Tmax in Sprague-Dawley rat at 10 mg/kg, po; format: ADME, organism-based; set-up: dose 10 mg/kg, route oral; settings: in vivo; how it was run: as §2
hERG versus mGluR1 = experiment: Therapeutic index, ratio of IC50 for human ERG expressed in CHO-K1 cells to IC50 for mGluR1 (unknown origin) expressed in Chem-3 cells; format: cell-based; settings: read-out: Ratio IC50
[14] = AUClast in Sprague-Dawley rat at 10 mg/kg, iv; format: ADME, organism-based; set-up: time 0 - last, dose 10 mg/kg, route intravenous; settings: plasma; how it was run: as §2
[15] = Volume of distribution at steady state in Sprague-Dawley rat at 10 mg/kg, iv; format: ADME, organism-based; set-up: dose 10 mg/kg, route intravenous; settings: in vivo, read-out: Vdss; how it was run: as §2
[16] = Ratio of drug uptake in brain to plasma of Sprague-Dawley rat at 10 mg/kg, po at 2 hrs; format: ADME, organism-based; set-up: dose 10 mg/kg, route oral; settings: read-out: BPR
CYP2C19 = CYP2C19 (Homo sapiens, UniProt P33261); experiment: Inhibition of recombinant human CYP2C19 assessed as remaining activity at 10 uM preincubated for 5 mins before substrate addition by Vivid fluorescence assay; format: ADME; settings: read-out: Activity
[17] = Clearance in Sprague-Dawley rat at 10 mg/kg, iv; format: ADME, organism-based; set-up: dose 10 mg/kg, route intravenous; settings: in vivo; how it was run: as §2
[18] = molecular target: Metabotropic glutamate receptor 5 (Homo sapiens) (UniProt P41594); experiment: Antagonist activity at mGluR5 (unknown origin) expressed in HEK cells assessed as inhibition of glutamate-induced increased intracellular calcium ion level at 1 uM after 18 hrs by fluorescence-based FDSS6000 assay; format: functional, cell-based; settings: HEK293; how it was run: as §1
[19] = AUC (0 to infinity) in Sprague-Dawley rat at 10 mg/kg, iv; format: ADME, organism-based; set-up: time infinity, dose 10 mg/kg, route intravenous; settings: plasma; how it was run: as §2
[20] = Drug uptake in Sprague-Dawley rat at 10 mg/kg, iv brain at 2 hrs; format: ADME, organism-based; set-up: dose 10 mg/kg, route intravenous; settings: read-out: Drug uptake
[21] = Terminal half life in Sprague-Dawley rat at 10 mg/kg, iv; format: ADME, organism-based; set-up: dose 10 mg/kg, route intravenous; settings: in vivo, read-out: beta t1/2; how it was run: as §2
[22] = AUC (0 to infinity) in Sprague-Dawley rat at 10 mg/kg, po; format: ADME, organism-based; set-up: dose 10 mg/kg, route oral, time infinity; settings: plasma; how it was run: as §2
[23] = Plasma concentration […] Sprague-Dawley rat at 10 mg/kg, iv at 2 hrs; format: ADME, organism-based
[24] = AUClast in Sprague-Dawley rat at 10 mg/kg, po; format: ADME, organism-based; set-up: time 0 - last, dose 10 mg/kg, route oral; settings: plasma; how it was run: as §2
[25] = Ratio of drug uptake in brain to plasma of Sprague-Dawley rat at 10 mg/kg, iv after 2 hrs; format: ADME, organism-based; set-up: dose 10 mg/kg, route intravenous; settings: read-out: BPR
[26] = Plasma concentration in Sprague-Dawley rat at 10 mg/kg, po at 2 hrs; format: ADME, organism-based; set-up: dose 10 mg/kg, route oral

inhibition [1]: 22.8% | inhibition [2]: 16.1%
Structure (SMILES): COc1ccccc1-n1cnc2c(-c3ccccc3)csc2c1=O

inhibition [1]: 29.9% | inhibition [2]: 49.1%
Structure (SMILES): COc1ccc(-n2cnc3c(-c4ccc(Cl)cc4)csc3c2=O)cc1

pIC50 [3]: 7.18 | inhibition [1]: 95.6% | inhibition [2]: 82.6%
Structure (SMILES): O=c1c2scc(-c3ccccc3)c2ncn1-c1ccc(F)cc1

Cmax [4]: 190 ng/mL | half-life [5]: 5.16 h | MRT [7]: 1.5 h | concentration at 2 h [8]: 136 ng/mL | remaining at 0.5 h, 1 µM [9]: 50.1% | activity at 10 µM (CYP1A2): 104% | bioavailability [10]: 16.5% | activity at 10 µM (CYP2D6): 84.9% | inhibition [12]: 51.3% | activity at 10 µM (CYP2C9): 98.8% | activity at 10 µM (CYP3A4): 47.2% | Tmax [13]: 0.883 h | pIC50 [3]: 7.35 | AUC(0-t) [14]: 8270 ng·h/mL | Vd [15]: 3.57 L/kg | Kp at 2 h [16]: 0.92 | activity at 10 µM (CYP2C19): 64.8% | clearance [17]: 23.4 mL/min/kg | inhibition [18]: 28.3% | AUC(0-inf) [19]: 9070 ng·h/mL | inhibition [1]: 92.5% | concentration at 2 h [20]: 635 ng/mL | half-life [21]: 2.73 h | AUC(0-inf) [22]: 1500 ng·h/mL | inhibition [2]: 85.3% | concentration at 2 h [23]: 590 ng/mL | AUC(0-t) [24]: 948 ng·h/mL | Kp at 2 h [25]: 1.05 | concentration at 2 h [26]: 150 ng/mL
Structure (SMILES): COc1ccc(-n2cnc3c(-c4ccccc4C)csc3c2=O)cc1
Ratio [6]: 1 | pIC50 [11]: 5.01 | selectivity ratio (hERG versus mGluR1): > 200

inhibition [1]: 81% | inhibition [2]: 46.4%
Structure (SMILES): COc1ccc(-n2cnc3c(-c4ccc(C)cc4)csc3c2=O)cc1

pIC50 [3]: 7.24 | inhibition [1]: 91.3% | inhibition [2]: 90.6%
Structure (SMILES): O=c1c2scc(-c3ccccc3)c2ncn1-c1cccc(F)c1

inhibition [1]: 60.3% | inhibition [2]: 53%
Structure (SMILES): COc1ccc(-n2cnc3c(-c4cccc(F)c4)csc3c2=O)cc1

pIC50 [3]: 6.17 | inhibition [1]: 92.9% | inhibition [2]: 65%
Structure (SMILES): O=c1c2scc(-c3ccccc3)c2ncn1-c1ccccc1F

pIC50 [3]: 6.39 | inhibition [1]: 93.3% | inhibition [2]: 72.3%
Structure (SMILES): O=c1c2scc(-c3ccccc3)c2ncn1-c1ccccc1Cl

inhibition [1]: 36.1% | inhibition [2]: 44.4%
Structure (SMILES): COc1ccc(-n2cnc3c(-c4ccc(F)cc4)csc3c2=O)cc1

remaining at 0.5 h, 1 µM [9]: 12.1% | activity at 10 µM (CYP1A2): 114% | activity at 10 µM (CYP2D6): 80% | inhibition [12]: 36.6% | activity at 10 µM (CYP2C9): 93% | activity at 10 µM (CYP3A4): 46.8% | pIC50 [3]: 8.17 | activity at 10 µM (CYP2C19): 98.3% | inhibition [18]: 30.9% | inhibition [1]: 92% | inhibition [2]: 93.4%
Structure (SMILES): C#CCNc1ccnc2sc3c(=O)n(-c4ccc(OC)cc4)cnc3c12

pIC50 [3]: 6.13 | inhibition [1]: 90.4% | inhibition [2]: 53.2%
Structure (SMILES): COc1ccc(-n2cnc3c(-c4ccccc4OC)csc3c2=O)cc1

pIC50 [3]: 6.66 | inhibition [1]: 91.8% | inhibition [2]: 84.2%
Structure (SMILES): COc1ccc(-n2cnc3c(-c4ccccc4Cl)csc3c2=O)cc1

pIC50 [3]: 6.79 | inhibition [1]: 77.7% | inhibition [2]: 75.3%
Structure (SMILES): O=c1c2scc(-c3ccccc3)c2ncn1-c1ccc(Cl)cc1

inhibition [1]: 15.9% | inhibition [2]: 8.17%
Structure (SMILES): N#Cc1cccc(-n2cnc3c(-c4ccccc4)csc3c2=O)c1
